Test results published in ChEMBL document CHEMBL1765023, “Acetyl analogs of combretastatin A-4: synthesis and biological studies” (Bioorg Med Chem, 2011).

Key:
NCI-H522 = assay: Growth inhibition of human NCI-H522 cells after 48 hrs by sulforhodamine B assay; format: functional; conditions: NCI-H522, 48 h
Summary of the method: (§1)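 NCI 60 human cancer cell line screen run at the National Cancer Institute. Cells had 48 h continuous exposure, and proliferation was read by sulforhodamine B staining. GI50 (50% growth inhibition) was taken from dose–response curves.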

HCT-15 = assay: Growth inhibition of human HCT15 cells after 48 hrs by sulforhodamine B assay; format: functional; conditions: HCT-15, 48 h; summary of the method: as §1
KM12 = assay: Growth inhibition of human KM12 cells after 48 hrs by sulforhodamine B assay; format: functional; conditions: KM12, 48 h; summary of the method: as §1
SW-620 = assay: Growth inhibition of human SW620 cells after 48 hrs by sulforhodamine B assay; format: functional; conditions: SW-620, 48 h
Summary of the method: (§2)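 Tested in the NCI 60 human cancer cell line panel. Cells were exposed continuously for 48 h and proliferation was read by sulforhodamine B staining. GI50 (concentration for 50% growth inhibition), TGI (total growth inhibition) and LC50 were taken from dose–response curves.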

SF-295 = assay: Growth inhibition of human SF295 cells after 48 hrs by sulforhodamine B assay; format: functional; conditions: SF-295, 48 h; summary of the method: as §1
SF-539 = assay: Growth inhibition of human SF539 cells after 48 hrs by sulforhodamine B assay; format: functional; conditions: SF-539, 48 h; summary of the method: as §1
SNB-19 = assay: Growth inhibition of human SNB19 cells after 48 hrs by sulforhodamine B assay; format: functional; conditions: SNB-19, 48 h; summary of the method: as §2
SNB-75 = assay: Growth inhibition of human SNB75 cells after 48 hrs by sulforhodamine B assay; format: functional; conditions: SNB-75, 48 h; summary of the method: as §2
SK-MEL-28 = assay: Growth inhibition of human SK-MEL-28 cells after 48 hrs by sulforhodamine B assay; format: functional; conditions: SK-MEL-28, 48 h; summary of the method: as §1
SK-MEL-5 = assay: Growth inhibition of human SK-MEL-5 cells after 48 hrs by sulforhodamine B assay; format: functional; conditions: SK-MEL-5, 48 h; summary of the method: as §1
UACC-257 = assay: Growth inhibition of human UACC257 cells after 48 hrs by sulforhodamine B assay; format: functional; conditions: UACC-257, 48 h; summary of the method: as §2
IGROV-1 = assay: Growth inhibition of human IGROV1 cells after 48 hrs by sulforhodamine B assay; format: functional; conditions: IGROV-1, 48 h; summary of the method: as §1
OVCAR-3 = assay: Growth inhibition of human OVCAR3 cells after 48 hrs by sulforhodamine B assay; format: functional; conditions: OVCAR-3, 48 h; summary of the method: as §1
OVCAR-5 = assay: Growth inhibition of human OVCAR5 cells after 48 hrs by sulforhodamine B assay; format: functional; conditions: OVCAR-5, 48 h; summary of the method: as §1
A498 = assay: Growth inhibition of human A498 cells after 48 hrs by sulforhodamine B assay; format: functional; conditions: A498, 48 h; summary of the method: as §1
ACHN = assay: Growth inhibition of human ACHN cells after 48 hrs by sulforhodamine B assay; format: functional; summary of the method: as §1
CAKI-1 = assay: Growth inhibition of human Caki1 cells after 48 hrs by sulforhodamine B assay; format: functional; conditions: CAKI-1, 48 h; summary of the method: as §1
RXF 393 = assay: Growth inhibition of human RXF393 cells after 48 hrs by sulforhodamine B assay; format: functional; conditions: RXF 393, 48 h; summary of the method: as §1
TK-10 = assay: Growth inhibition of human TK10 cells after 48 hrs by sulforhodamine B assay; format: functional; conditions: TK-10, 48 h; summary of the method: as §2
UO-31 = assay: Growth inhibition of human UO31 cells after 48 hrs by sulforhodamine B assay; format: functional; conditions: UO-31, 48 h; summary of the method: as §2
[1] = Growth inhibition of human Hs 578T cells after 48 hrs by sulforhodamine B assay; format: functional; summary of the method: as §1
T47D = assay: Growth inhibition of human T47D cells after 48 hrs by sulforhodamine B assay; format: functional; summary of the method: as §2
[2] = Induction of microtubule depolymerization in […] cells for 18 hrs by indirect immunofluorescence microscopic analysis; format: cell-based
Summary of the method: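 Uses A-10 cells, a non-transformed line that arrests in interphase under microtubule-targeting agents. Cells were treated for 18 h and interphase microtubules were visualized by indirect immunofluorescence microscopy, with vehicle-treated controls. Depolymerization was screened at concentrations below 30 µM. For EC50, a range of concentrations was tested, and EC50 is the concentration causing 50% loss of cellular microtubules by microscopy.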

Mus musculus [3] = assay: Toxicity in DBA2 mouse assessed as change in body weight at 75 mg/kg, ip QD administered on alternate days for 17 days measured on day 23 relative to control; format: organism-based; set-up: dose 75 mg/kg, route intraperitoneal; conditions: in vivo, 408 h
Summary of the method: (§3)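 Healthy female DBA2 mice, 5–7 weeks old, five per group, received 75 mg/kg ip on days 1, 5, 9, 13 and 17. Vehicle was PET (PEG400/ethanol/Tween 80, 6:3:1), 5% glucose and DMSO, with final ethanol 15% and DMSO 10%. Controls received 100 µL vehicle. Body weight was measured every other day. At sacrifice on day 23, blood counts (hematocrit, WBC, granulocytes, platelets) and liver, kidney and spleen appearance and weight were assessed.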

Mus musculus [4] = assay: Toxicity in DBA2 mouse assessed as change in color, weight and size in liver at 75 mg/kg, ip QD administered on alternate days for 17 days measured on day 23 relative to control; format: organism-based; set-up: dose 75 mg/kg, route intraperitoneal; conditions: in vivo, 408 h; summary of the method: as §3
Mus musculus [5] = assay: Toxicity in DBA2 mouse assessed as change in color, weight and size in kidney at 75 mg/kg, ip QD administered on alternate days for 17 days measured on day 23 relative to control; format: organism-based; set-up: dose 75 mg/kg, route intraperitoneal; conditions: in vivo, 408 h; summary of the method: as §3
Mus musculus [6] = assay: Toxicity in DBA2 mouse assessed as change in color, weight and size in spleen at 75 mg/kg, ip QD administered on alternate days for 17 days measured on day 23 relative to control; format: organism-based; set-up: dose 75 mg/kg, route intraperitoneal; conditions: in vivo, 408 h; summary of the method: as §3
Mus musculus [7] = assay: Toxicity in DBA2 mouse assessed as change in granulocyte count at 75 mg/kg, ip QD administered on alternate days for 17 days measured on day 23 relative to control; format: organism-based; set-up: dose 75 mg/kg, route intraperitoneal; conditions: in vivo, 408 h; summary of the method: as §3
HL-60(TB) = assay: Growth inhibition of human HL-60(TB) cells after 48 hrs by sulforhodamine B assay; format: functional; conditions: HL-60, 48 h
Summary of the method: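 NCI 60 human cancer cell line panel, tested at the National Cancer Institute. Continuous 48 h drug exposure, with proliferation read by sulforhodamine B staining. Dose–response curves gave GI50 (concentration inhibiting growth by 50%), TGI (total growth inhibition) and LC50.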

SR = assay: Growth inhibition of human SR cells after 48 hrs by sulforhodamine B assay; format: functional; summary of the method: as §2
EKVX = assay: Growth inhibition of human EKVX cells after 48 hrs by sulforhodamine B assay; format: functional; summary of the method: as §1
HOP-92 = assay: Growth inhibition of human HOP92 cells after 48 hrs by sulforhodamine B assay; format: functional; conditions: HOP-92, 48 h; summary of the method: as §1

## COc1ccc(/C=C(/C(C)=O)c2cc(OC)c(OC)c(OC)c2)cc1O
NCI-H522
  GI50: 135 nM
NCI-H522; read-out: pTGI (converted)
  TGI: 537 nM
HCT-15
  GI50: 398 nM
HCT-15; read-out: pTGI
  TGI: > 100000 nM
KM12
  GI50: 112 nM
KM12; read-out: pTGI (converted)
  TGI: 1950 nM
SW-620
  GI50: 91.2 nM
SW-620; read-out: pTGI (converted)
  TGI: 53700 nM
SF-295
  GI50: 263 nM
SF-295; read-out: pTGI (converted)
  TGI: 1050 nM
SF-539
  GI50: 302 nM
SF-539; read-out: pTGI
  TGI: > 100000 nM
SNB-19
  GI50: 676 nM
SNB-19; read-out: pTGI
  TGI: > 100000 nM
SNB-75
  GI50: 257 nM
SNB-75; read-out: pTGI
  TGI: > 100000 nM
SK-MEL-28
  GI50: 100000 nM
SK-MEL-28; read-out: pTGI
  TGI: > 100000 nM
SK-MEL-5
  GI50: 132 nM
SK-MEL-5; read-out: pTGI (converted)
  TGI: 3090 nM
UACC-257
  GI50: 186 nM
UACC-257; read-out: pTGI
  TGI: > 100000 nM
IGROV-1
  GI50: 316 nM
IGROV-1; read-out: pTGI
  TGI: > 100000 nM
OVCAR-3
  GI50: 95.5 nM
OVCAR-3; read-out: pTGI (converted)
  TGI: 355 nM
OVCAR-5
  GI50: 4270 nM
OVCAR-5; read-out: pTGI
  TGI: > 100000 nM
A498
  GI50: 67.6 nM
A498; read-out: pTGI (converted)
  TGI: 550 nM
ACHN
  GI50: 1230 nM
ACHN; read-out: pTGI
  TGI: > 100000 nM
CAKI-1
  GI50: 186 nM
CAKI-1; read-out: pTGI (converted)
  TGI: 19500 nM
RXF 393
  GI50: 219 nM
TK-10
  GI50: 18200 nM
TK-10; read-out: pTGI
  TGI: > 100000 nM
UO-31
  GI50: 575 nM
UO-31; read-out: pTGI
  TGI: > 100000 nM
[1]
  GI50: 89.1 nM
[1]; read-out: pTGI (converted)
  TGI: 74100 nM
T47D
  GI50: 100000 nM
T47D; read-out: pTGI
  TGI: > 100000 nM
[2]
  EC50: 1800 nM
Mus musculus [3]
  Activity: Non-toxic
Mus musculus [4]
  Activity: Non-toxic
Mus musculus [5]
  Activity: Non-toxic
Mus musculus [6]
  Activity: Non-toxic
Mus musculus [7]
  Activity: Non-toxic
HL-60(TB)
  GI50: 37.1 nM
SR
  GI50: 26.3 nM
SR; read-out: pTGI
  TGI: > 100000 nM
EKVX
  GI50: 5250 nM
EKVX; read-out: pTGI
  TGI: > 100000 nM
HOP-92
  GI50: 3310 nM
HOP-92; read-out: pTGI
  TGI: > 100000 nM
